Values joined by “and” are separate entries in the source; they are usually repeats but may differ in a detail not shown here. Equal values may be shown once.
What was measured:
Fibroblast = experiment: Multiplex assay against human fibroblast; type: toxicity, cell-based; settings: number of replicates 2
Outline: (§1)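 Values for tubulin, mitochondrial-mass and membrane-permeability phenotypes are per cents of cells with healthy nuclei. These cells were identified by CellPathfinder machine-learning gating of live cells that had been stained at seeding with Hoechst33342, BioTracker Green Microtubule Cytoskeleton Dye, MitoTracker Red and Annexin V Alexa Fluor 680 and imaged on a CQ1 microscope at 37°C and 5% CO2 after compound addition. The gating first set Hoechst high-intensity objects apart from normal cells, then split normal cells into healthy, pyknosed or fragmented nuclei, and pyknosed cells into mitotic or apoptotic.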

U2OS = experiment: Multiplex assay against U2OS; type: toxicity, cell-based; settings: human, number of replicates 2; outline: as §1
[1] = 12 h, 1 µM, compound concentration 1 uM
[2] = 12 h, 10 µM, compound concentration 10 uM
[3] = 24 h, 1 µM, compound concentration 1 uM
[4] = 24 h, 10 µM, compound concentration 10 uM
[5] = 48 h, 1 µM, compound concentration 1 uM
[6] = 48 h, 10 µM, compound concentration 10 uM

C[C@@H](OC[C@@]1(c2ccccc2)CC[C@]2(CCC(=O)N2)CN1)c1cc(C(F)(F)F)cc(C(F)(F)F)c1 [ROLAPITANT]
Population Apoptotic (%) (Fibroblast; [1]): 32% and 48% | Population Fragmented Nuclei (%) (Fibroblast; [1]): 7% and 12% | Population Healthy Nuclei (%) (Fibroblast; [1]): 76% and 62% | Population Hoechst High Intensity Objects (%) (Fibroblast; [1]): 0% | Population Membrane Permeable-Phenotype (%) (Fibroblast; [1]): 9% and 4% | Population Mitochondria Different-Phenotype (%) (Fibroblast; [1]): 4% and 2% | Population Mitotic Cells (%) (Fibroblast; [1]): 67% and 51% | Population Normal (%) (Fibroblast; [1]): 100% and 99% | Population Pyknosed Nuclei (%) (Fibroblast; [1]): 15% and 25% | Population Tubulin-Different-Phenotype (%) (Fibroblast; [1]): 26% and 13% | Total Cell Count (Fibroblast; [1]): 195 and 264 | Population Apoptotic (%) (Fibroblast; [2]): 40% and 46% | Population Fragmented Nuclei (%) (Fibroblast; [2]): 17% and 10% | Population Healthy Nuclei (%) (Fibroblast; [2]): 67% and 71% | Population Hoechst High Intensity Objects (%) (Fibroblast; [2]): 0% | Population Membrane Permeable-Phenotype (%) (Fibroblast; [2]): 5% and 6% | Population Mitochondria Different-Phenotype (%) (Fibroblast; [2]): 7% and 3% | Population Mitotic Cells (%) (Fibroblast; [2]): 60% and 53% | Population Normal (%) (Fibroblast; [2]): 100% | Population Pyknosed Nuclei (%) (Fibroblast; [2]): 15% and 17% | Population Tubulin-Different-Phenotype (%) (Fibroblast; [2]): 45% and 26% | Total Cell Count (Fibroblast; [2]): 131 and 146 | Population Apoptotic (%) (Fibroblast; [3]): 40% and 55% | Population Fragmented Nuclei (%) (Fibroblast; [3]): 15% and 13% | Population Healthy Nuclei (%) (Fibroblast; [3]): 74% and 66% | Population Hoechst High Intensity Objects (%) (Fibroblast; [3]): 0% | Population Membrane Permeable-Phenotype (%) (Fibroblast; [3]): 2% and 8% | Population Mitochondria Different-Phenotype (%) (Fibroblast; [3]): 1% | Population Mitotic Cells (%) (Fibroblast; [3]): 60% and 44% | Population Normal (%) (Fibroblast; [3]): 100% | Population Pyknosed Nuclei (%) (Fibroblast; [3]): 9% and 20% | Population Tubulin-Different-Phenotype (%) (Fibroblast; [3]): 19% and 18% | Total Cell Count (Fibroblast; [3]): 202 and 257 | Population Apoptotic (%) (Fibroblast; [4]): 52% and 60% | Population Fragmented Nuclei (%) (Fibroblast; [4]): 23% and 16% | Population Healthy Nuclei (%) (Fibroblast; [4]): 62% and 66% | Population Hoechst High Intensity Objects (%) (Fibroblast; [4]): 0% | Population Membrane Permeable-Phenotype (%) (Fibroblast; [4]): 2% and 3% | Population Mitochondria Different-Phenotype (%) (Fibroblast; [4]): 14% and 5% | Population Mitotic Cells (%) (Fibroblast; [4]): 47% and 40% | Population Normal (%) (Fibroblast; [4]): 100% | Population Pyknosed Nuclei (%) (Fibroblast; [4]): 14% and 16% | Population Tubulin-Different-Phenotype (%) (Fibroblast; [4]): 59% and 28% | Total Cell Count (Fibroblast; [4]): 134 and 153 | Population Apoptotic (%) (Fibroblast; [5]): 58% and 66% | Population Fragmented Nuclei (%) (Fibroblast; [5]): 13% and 11% | Population Healthy Nuclei (%) (Fibroblast; [5]): 78% and 74% | Population Hoechst High Intensity Objects (%) (Fibroblast; [5]): 0% | Population Membrane Permeable-Phenotype (%) (Fibroblast; [5]): 4% and 8% | Population Mitochondria Different-Phenotype (%) (Fibroblast; [5]): 1% | Population Mitotic Cells (%) (Fibroblast; [5]): 41% and 33% | Population Normal (%) (Fibroblast; [5]): 100% | Population Pyknosed Nuclei (%) (Fibroblast; [5]): 8% and 14% | Population Tubulin-Different-Phenotype (%) (Fibroblast; [5]): 14% and 11% | Total Cell Count (Fibroblast; [5]): 204 and 254 | Population Apoptotic (%) (Fibroblast; [6]): 85% and 93% | Population Fragmented Nuclei (%) (Fibroblast; [6]): 32% and 23% | Population Healthy Nuclei (%) (Fibroblast; [6]): 58% and 67% | Population Hoechst High Intensity Objects (%) (Fibroblast; [6]): 0% | Population Membrane Permeable-Phenotype (%) (Fibroblast; [6]): 5% and 3% | Population Mitochondria Different-Phenotype (%) (Fibroblast; [6]): 3% and 6% | Population Mitotic Cells (%) (Fibroblast; [6]): 14% and 6% | Population Normal (%) (Fibroblast; [6]): 100% | Population Pyknosed Nuclei (%) (Fibroblast; [6]): 8% and 9% | Population Tubulin-Different-Phenotype (%) (Fibroblast; [6]): 44% and 20% | Total Cell Count (Fibroblast; [6]): 158 and 167 | Population Apoptotic (%) (U2OS; [1]): 20% and 40% | Population Fragmented Nuclei (%) (U2OS; [1]): 11% and 3% | Population Healthy Nuclei (%) (U2OS; [1]): 73% and 86% | Population Hoechst High Intensity Objects (%) (U2OS; [1]): 0% | Population Membrane Permeable-Phenotype (%) (U2OS; [1]): 4% and 1% | Population Mitochondria Different-Phenotype (%) (U2OS; [1]): 0% | Population Mitotic Cells (%) (U2OS; [1]): 80% and 59% | Population Normal (%) (U2OS; [1]): 100% | Population Pyknosed Nuclei (%) (U2OS; [1]): 14% and 9% | Population Tubulin-Different-Phenotype (%) (U2OS; [1]): 76% and 86% | Population Apoptotic (%) (U2OS; [2]): 37% and 50% | Population Healthy Nuclei (%) (U2OS; [2]): 85% and 71% | Population Hoechst High Intensity Objects (%) (U2OS; [2]): 0% | Population Membrane Permeable-Phenotype (%) (U2OS; [2]): 1% and 5% | Population Mitochondria Different-Phenotype (%) (U2OS; [2]): 0% and 5% | Population Mitotic Cells (%) (U2OS; [2]): 62% and 50% | Population Normal (%) (U2OS; [2]): 99% and 100% | Population Pyknosed Nuclei (%) (U2OS; [2]): 8% and 7% | Population Tubulin-Different-Phenotype (%) (U2OS; [2]): 87% and 30% | Population Apoptotic (%) (U2OS; [3]): 100% and 52% | Population Fragmented Nuclei (%) (U2OS; [3]): 7% and 2% | Population Healthy Nuclei (%) (U2OS; [3]): 90% and 87% | Population Hoechst High Intensity Objects (%) (U2OS; [3]): 0% | Population Membrane Permeable-Phenotype (%) (U2OS; [3]): 0% and 1% | Population Mitochondria Different-Phenotype (%) (U2OS; [3]): 0% and 1% | Population Normal (%) (U2OS; [3]): 100% | Population Pyknosed Nuclei (%) (U2OS; [3]): 2% and 9% | Population Tubulin-Different-Phenotype (%) (U2OS; [3]): 77% and 90%

Reference: ChEMBL document CHEMBL5303300, “EUbOPEN Chemogenomics Library - Multiplex” (2023)
